From ChEMBL document CHEMBL1921718, “Structure-activity relationships in toll-like receptor 2-agonists leading to simplified monoacyl lipopeptides” (J Med Chem, 2011)
The source made the active and inactive calls. The rule behind the calls is not given here.

Columns and labels:
[1] = molecular target: Toll-like receptor 2 (Homo sapiens, UniProt O60603); experiment: Agonist activity at human TLR2 expressed in HEK293 cells assessed as NF-kappaB induction measured soluble alkaline phosphatase after 12 hrs by spectrophotometric analysis; type: functional, cell-based
Toll-like receptor 2, sequence (O60603 whole entry): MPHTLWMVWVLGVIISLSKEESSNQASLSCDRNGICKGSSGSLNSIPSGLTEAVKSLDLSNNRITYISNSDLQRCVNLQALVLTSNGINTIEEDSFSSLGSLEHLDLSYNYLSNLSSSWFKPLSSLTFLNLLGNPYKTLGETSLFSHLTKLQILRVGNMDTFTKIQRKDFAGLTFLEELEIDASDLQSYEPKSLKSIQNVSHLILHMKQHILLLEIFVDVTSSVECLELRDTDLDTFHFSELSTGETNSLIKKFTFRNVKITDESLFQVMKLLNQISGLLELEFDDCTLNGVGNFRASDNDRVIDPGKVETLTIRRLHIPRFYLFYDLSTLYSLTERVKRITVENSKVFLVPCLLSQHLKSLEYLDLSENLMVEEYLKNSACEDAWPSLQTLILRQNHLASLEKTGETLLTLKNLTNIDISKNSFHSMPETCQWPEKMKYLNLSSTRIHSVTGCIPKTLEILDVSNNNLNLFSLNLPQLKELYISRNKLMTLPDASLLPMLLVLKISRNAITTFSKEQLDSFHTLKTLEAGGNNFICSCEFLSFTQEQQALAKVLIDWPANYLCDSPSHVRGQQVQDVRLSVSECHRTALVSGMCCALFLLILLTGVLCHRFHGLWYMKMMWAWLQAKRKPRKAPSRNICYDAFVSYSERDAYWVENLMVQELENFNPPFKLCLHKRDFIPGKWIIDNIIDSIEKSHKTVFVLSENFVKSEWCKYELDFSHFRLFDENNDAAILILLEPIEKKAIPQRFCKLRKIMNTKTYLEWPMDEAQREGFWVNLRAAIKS
Procedure, shortened: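 HEK-Blue cells (HEK293 stably transfected with human TLR2 and NF-κB-driven secreted alkaline phosphatase) kept in selection medium with zeocin and normocin; seeded ~10^5 cells/mL, grown to confluency, then stimulated 12 h with serially diluted compounds. Supernatant sAP read spectrophotometrically at 620 nm using an alkaline phosphatase-specific chromogen in the detection medium.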

[2] = Aqueous solubility of the compound; type: physicochemical; details: buffer
[3] = Upregulation of CD11b expression in human […] by flow cytometric analysis; type: functional, cell-based
Procedure, shortened: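 Fresh heparinized or anticoagulated human whole blood from healthy adults, incubated with graded compound dilutions 1 h at 37 °C, with saline negative controls. Kept on ice 15 min, then stained with anti-CD11b on ice 30 min so only surface CD11b was labelled. Red cells lysed and leukocytes fixed in one step; PE single-colour flow cytometry on 20,000 gated events.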

[4] = Upregulation of p38 MAPK expression in […] […] by flow cytometric analysis; type: functional, cell-based; details: Homo sapiens
Procedure, shortened: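 Heparinized fresh human whole blood exposed to graded compound concentrations in saline for 15 min at 37 °C. Red cells lysed and leukocytes fixed in one step, then permeabilized in ice-cold methanol 30 min. Stained with PE anti-phospho-p38MAPK (pT180/pY182, α/β/γ/δ isoforms). Single-colour PE flow cytometry on 20,000 gated events.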

SMILES | EC50 [1] | other results
CCCCCCCCCCCCCCCCOC(=O)CCSC[C@H](N)C(=O)N[C@@H](CO)C(=O)OC | > 1000 nM | 
CCCCCCCCCCCCCCCC(=O)OC[C@H](CSC[C@H](NC(=O)CC[C@H](N)C(=O)O)C(=O)NCC(=O)OC(C)C)OC(=O)CCCCCCCCCCCCCCC | > 1000 nM | 
CCCCCCCCCCCC(=O)OC[C@H](CSC[C@H](N)C(=O)N[C@@H](CO)C(=O)O)OC(=O)CCCCCCCCCCC | 6.48 nM | 
CCCCCCCCCCCCCCCC(=O)O[C@H](COC(=O)CNCCCNCCCCNCCCN)CSC[C@H](N)C(=O)N[C@@H](CO)C(=O)O | 3.23 nM | solubility [2]: soluble
CCCCCCCCCCCCCCCC(=O)OC[C@@H](O)CSC[C@H](N)C(=O)N[C@@H](CO)C(=O)O | 1.95 nM | 
CCCCCCCCCCCCCCCC(=O)OCCCSC[C@H](N)C(=O)N[C@@H](CO)C(=O)OC | > 1000 nM | 
CCCCC/C=C\C/C=C\CCCCCCCC(=O)OC[C@H](CSC[C@H](N)C(=O)NCC(=O)OC(C)C)OC(=O)CCCCCCC/C=C\C/C=C\CCCCC | 1 nM | 
CCOCCOCCOCCCNCC(=O)OC[C@H](CSC[C@H](N)C(=O)N[C@@H](CO)C(=O)O)OC(=O)CNCCCOCCOCCOCC | > 1000 nM | 
CCCCCCCCCCCCCCCC(=O)O[C@H](COC(=O)CNCCCOCCOCCOCC)CSC[C@H](N)C(=O)N[C@@H](CO)C(=O)O | 2.11 nM | solubility [2]: soluble
CCCCCCCCCCCCCCCC(=O)O[C@H](CO)CSC[C@H](N)C(=O)N[C@@H](CO)C(=O)O | 1.86 nM | 
CCCCCCCCCCCCCCCCOC(=O)CSC[C@H](N)C(=O)N[C@@H](CO)C(=O)OC | > 1000 nM | 
CCCCCCCCCCCCCCCC(=O)OC[C@H](C[Se]C[C@H](N)C(=O)N[C@@H](CO)C(=O)OC)OC(=O)CCCCCCCCCCCCCCC | 0.26 nM | 
CCCCCCCCCCCCCCCC(=O)O[C@H](COC(=O)CNCCCOCCOCCOCCCN)CSC[C@H](N)C(=O)N[C@@H](CO)C(=O)O | 1.55 nM | solubility [2]: soluble
CCCCCCCCCCCCCCCC(=O)OCC(CSC[C@H](N)C(=O)N[C@@H](CO)C(=O)O)OC(=O)CCCCCCCCCCCCCCC (mixture of isomers) |  | Activity [3]: Active; Activity [4]: Active
CC/C=C\C/C=C\C/C=C\CCCCCCCC(=O)OC[C@H](CSC[C@H](N)C(=O)NCC(=O)OC(C)C)OC(=O)CCCCCCC/C=C\C/C=C\C/C=C\CC | 0.87 nM | 
CCCCCCCCCCCCCCCC(=O)OCCSC[C@H](N)C(=O)N[C@@H](CO)C(=O)OC | 4.44 nM | Activity [3]: Active; Activity [4]: Active

The next lines start with results.

EC50 [1] | SMILES | other results
> 1000 nM | CCCCCCCCCCCCCCCC(=O)OC[C@H](CSC(C)(C)[C@H](N)C(=O)N[C@@H](CO)C(=O)O)OC(=O)CCCCCCCCCCCCCCC | 
1.47 nM | CCCCCCCCCCCCCCCCCC(=O)OC[C@H](CSC[C@H](N)C(=O)N[C@@H](CO)C(=O)O)OC(=O)CCCCCCCCCCCCCCCCC | 
0.45 nM | CCCCCCCCCCCCCCCC(=O)OC[C@H](CSC[C@H](N)C(=O)NCC(=O)OC(C)C)OC(=O)CCCCCCCCCCCCCCC | 
> 1000 nM | CCCCCCCCCCCCCCCC(=O)OC[C@H](CSCCC(=O)N[C@@H](CO)C(=O)OC)OC(=O)CCCCCCCCCCCCCCC | 
> 1000 nM | CCCCCCCCCCCCCCCC(=O)OC[C@H](CSCC[C@H](N)C(=O)N[C@@H](CO)C(=O)O)OC(=O)CCCCCCCCCCCCCCC | 
0.56 nM | CCCCCCCCCCCCCC(=O)OC[C@H](CSC[C@H](N)C(=O)N[C@@H](CO)C(=O)O)OC(=O)CCCCCCCCCCCCC | 
> 1000 nM | CCCCCCCCCCCCCCCC(=O)OC[C@H](CSC(C)(C)[C@@H](N)C(=O)N[C@@H](CO)C(=O)OC)OC(=O)CCCCCCCCCCCCCCC | 
